In assay [1] the target is T1, D(2) dopamine receptor (Homo sapiens, UniProt P14416). As to the kind of experiment: Displacement of [3H]spiperone from human D2L receptor after 60 mins. The method, boiled down: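 Cloned human D2L receptor membranes from transfected cells were incubated 60 min at 27 °C with [3H]-spiperone (0.2 nM). Buffer was 50 mM Tris-HCl pH 7.4 with 10 mM MgCl2 and 1 mM EDTA, and haloperidol (10 µM) defined non-specific binding. Bound radioactivity was collected on 0.3% PEI-soaked GF/C filters and measured by scintillation counting.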

For assay [2], the target named is D(3) dopamine receptor (Rattus norvegicus) (UniProt P19020). As to the kind of experiment: Displacement of [3H]-spiperone from rat D3 receptor after 60 mins. For orientation: Displacement assays read how much labelled ligand stays bound in the presence of the test substance.
The next assay deals with D(3) dopamine receptor (Rattus norvegicus, UniProt P19020). Nature of the assay: Displacement of [3H]spiperone from rat dopamine D3 receptor after 60 mins.
Assay [3] addresses D(4) dopamine receptor (Homo sapiens) (UniProt P21917). As to the kind of experiment: Displacement of [3H]-YM-09151-2 from human D4.2 receptor after 60 mins.
In assay [4] the target is 5-hydroxytryptamine receptor 1A (Homo sapiens) (UniProt P08908). Nature of the assay: Displacement of [3H]8-OH-DPAT from human 5-HT1A receptor after 60 mins.
For assay [5], the target named is T1, D(2) dopamine receptor. As to the kind of experiment: Displacement of [3H]spiperone from human D2L receptor at 1 uM after 60 mins.

Structures are written as SMILES.

Chain of D(4) dopamine receptor (Homo sapiens) (P21917 whole entry, looked up): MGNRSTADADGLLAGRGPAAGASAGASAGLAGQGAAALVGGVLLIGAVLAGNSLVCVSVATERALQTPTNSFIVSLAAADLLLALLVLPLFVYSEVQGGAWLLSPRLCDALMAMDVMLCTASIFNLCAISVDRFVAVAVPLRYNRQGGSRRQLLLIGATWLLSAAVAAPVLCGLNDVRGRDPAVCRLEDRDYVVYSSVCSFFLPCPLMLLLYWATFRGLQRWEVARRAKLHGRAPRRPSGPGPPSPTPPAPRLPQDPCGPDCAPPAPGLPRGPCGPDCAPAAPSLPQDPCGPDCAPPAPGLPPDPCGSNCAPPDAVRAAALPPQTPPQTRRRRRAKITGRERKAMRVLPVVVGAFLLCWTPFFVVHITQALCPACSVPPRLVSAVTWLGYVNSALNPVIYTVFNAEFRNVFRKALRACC
T1 sequence (P14416 whole entry): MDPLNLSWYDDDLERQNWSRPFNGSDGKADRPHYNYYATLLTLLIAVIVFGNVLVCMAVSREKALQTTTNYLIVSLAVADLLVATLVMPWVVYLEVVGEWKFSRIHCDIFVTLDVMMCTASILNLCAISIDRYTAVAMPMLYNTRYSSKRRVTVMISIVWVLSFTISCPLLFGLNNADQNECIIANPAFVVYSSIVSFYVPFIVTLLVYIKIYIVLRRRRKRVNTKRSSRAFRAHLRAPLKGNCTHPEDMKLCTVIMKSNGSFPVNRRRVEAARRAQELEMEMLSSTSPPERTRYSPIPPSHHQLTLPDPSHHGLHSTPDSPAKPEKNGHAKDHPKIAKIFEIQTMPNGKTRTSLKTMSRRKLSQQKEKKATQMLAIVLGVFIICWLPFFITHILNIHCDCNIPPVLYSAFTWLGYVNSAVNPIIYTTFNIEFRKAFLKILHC
Chain of 5-hydroxytryptamine receptor 1A (Homo sapiens) (P08908 whole entry, looked up): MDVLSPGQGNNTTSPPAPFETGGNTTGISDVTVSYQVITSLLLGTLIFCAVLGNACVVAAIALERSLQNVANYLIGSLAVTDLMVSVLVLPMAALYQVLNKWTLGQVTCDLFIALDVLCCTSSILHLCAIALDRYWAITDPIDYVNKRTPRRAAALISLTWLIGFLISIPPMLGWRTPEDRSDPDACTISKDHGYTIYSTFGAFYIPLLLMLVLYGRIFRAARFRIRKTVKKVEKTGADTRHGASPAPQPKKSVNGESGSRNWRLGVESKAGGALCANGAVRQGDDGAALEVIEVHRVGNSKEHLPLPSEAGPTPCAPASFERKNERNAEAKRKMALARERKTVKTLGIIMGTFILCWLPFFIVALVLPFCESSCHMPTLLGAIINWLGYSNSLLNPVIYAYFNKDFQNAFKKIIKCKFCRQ
Chain of D(3) dopamine receptor (P19020 whole entry): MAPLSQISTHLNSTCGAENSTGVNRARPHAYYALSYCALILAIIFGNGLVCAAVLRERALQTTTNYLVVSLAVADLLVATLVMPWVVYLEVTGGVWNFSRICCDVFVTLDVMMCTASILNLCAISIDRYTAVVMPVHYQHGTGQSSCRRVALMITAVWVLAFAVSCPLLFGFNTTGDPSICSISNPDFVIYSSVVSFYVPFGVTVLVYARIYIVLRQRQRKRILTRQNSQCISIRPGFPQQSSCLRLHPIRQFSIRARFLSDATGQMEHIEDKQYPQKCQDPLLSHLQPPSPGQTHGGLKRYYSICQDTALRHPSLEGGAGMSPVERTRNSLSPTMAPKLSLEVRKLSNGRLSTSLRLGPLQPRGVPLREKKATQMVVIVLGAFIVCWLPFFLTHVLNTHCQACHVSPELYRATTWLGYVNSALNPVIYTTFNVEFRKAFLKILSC

For orientation: Ki means a measure of affinity in units of concentration, obtained from inhibition or displacement. As for `COc1ccccc1N1CCN(CCCCCCNC(=O)c2ccc3ccccc3c2)CC1`, the Ki on D(2) dopamine receptor [1] stood at 121 nM; in assay [2] it was 0.56 nM; at D(3) dopamine receptor it was 96 nM.
Consider `COc1ccccc1N1CCN(CCCCNS(=O)(=O)c2ccc3ccccc3c2)CC1`, for which the Ki on D(2) dopamine receptor [1] was found to be 46.5 nM; in assay [3], 62 nM; in assay [2] it was 27.5 nM; in assay [4], 4.1 nM; on D(3) dopamine receptor, 79 nM.
Consider `COc1ccccc1N1CCN(CCCCCNC(=O)c2ccc3ccccc3c2)CC1`, for which the Ki at D(2) dopamine receptor [1] stood at 254 nM; in assay [3], 54 nM; in assay [2] it was 13 nM; in assay [4], 11.1 nM; on D(3) dopamine receptor, 9.36 nM.
`COc1ccccc1N1CCN(CCNC(=O)c2ccc3ccccc3c2)CC1`: the Ki at D(2) dopamine receptor [1] was 890 nM; in assay [2] it was 66 nM; on D(3) dopamine receptor it was 113 nM.
Usually inhibition stands for the percentage by which the read-out fell short of the control. A low value points to a weak effect. As to `COc1ccccc1N1CCN(CCCCNC(=O)c2ccc3ccccc3c2)CC1`, on D(2) dopamine receptor [5], the inhibition is 30%.
Turning to `COc1ccccc1N1CCN(CCCCCNS(=O)(=O)c2ccc3ccccc3c2)CC1`, the Ki at D(2) dopamine receptor [1] amounted to 438 nM; in assay [2], 12.5 nM; at D(3) dopamine receptor, 84 nM.
`COc1ccccc1N1CCN(CCNS(=O)(=O)c2ccc3ccccc3c2)CC1`: the Ki turned out to be 24.4 nM in assay [3], 56 nM in assay [2], 5.19 nM in assay [4] and 348 nM on D(3) dopamine receptor. Further, on D(2) dopamine receptor [5], the inhibition was determined as 44%.
In the case of `COc1ccccc1N1CCN(CCCCCCNS(=O)(=O)c2ccc3ccccc3c2)CC1`, the Ki at D(2) dopamine receptor [1] is 99 nM; in assay [3], 9.62 nM; in assay [2], 1.97 nM; in assay [4] it was 2.87 nM; at D(3) dopamine receptor, at most 45 nM.
As for `COc1ccccc1N1CCN(CCCNS(=O)(=O)c2ccc3ccccc3c2)CC1`, the Ki was determined as 132 nM on D(2) dopamine receptor [1]; 112 nM in assay [3]; 58.5 nM in assay [2]; 4.64 nM in assay [4]; 101 nM at D(3) dopamine receptor.
In the case of `COc1ccccc1N1CCN(CCCNC(=O)c2ccc3ccccc3c2)CC1`, the Ki in assay [3] worked out at 17.8 nM; in assay [2], 175 nM; in assay [4], 4.59 nM; on D(3) dopamine receptor it was 71 nM. On D(2) dopamine receptor [5], this molecule gave an inhibition of 46%.

The record behind these values is ChEMBL document CHEMBL1221249, “Synthesis and in vitro binding studies of piperazine-alkyl-naphthamides: impact of homology and sulphonamide/carboxamide bioisosteric replacement on the affinity for 5-HT1A, alpha2A, D4.2, D3 and D2L receptors” (Bioorg Med Chem Lett, 2010).
